The source of these data is PubChem BioAssay.

Calls of active or inactive are those of the source.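 How the source made its calls, unless noted: active means fluorescence slope higher than the sample average by over 3 SD (cut at about -0.22 in these data, passing the limit was not always enough); inactive means the rest.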

The nature of test [1]: inhibitors of TNFa-induced NFkB p65 translocation, primary screen, imaging, HUVEC, MLSMR starter and 10KST1 sets (AID 438;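 active means inhibition above 20% together with a positive visual image hit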;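 further: compound added about 3h40 before a 20 min TNFalpha stimulation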;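 on inhibition: signal is the nuclear over cytoplasmic p65 intensity ratio per well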). The following applies: HUVEC TNFa-induced p65 nuclear translocation; cell count: measured here: nuclei count (cytotoxicity indicator), at 2.08 µM; inhibition: at 2 µM, stronger effect = higher value, 0% TNFa-plus-vehicle, 100% no-TNFa wells.
Test [2] is described as follows: inhibitors of mutant huntingtin aggregation, primary screen, imaging, exon1htt(103Q)mCFP cells, high-content imaging (AID 483;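 active means visual image review flags a hit and inhibition of aggregation exceeds 20%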;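 further: compound exposure lasted 3 days before fixation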;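 on nuclei count: percent of the per-plate median nuclei count of sample wells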). As to conditions: exon1htt(103Q)mCFP cell line, aggregate imaging, at 2 µM; inhibition of aggregation: stronger effect = higher value; nuclei count: measured here: cell count, toxicity.
Test [3] is described as follows: inhibitors of E-selectin induction by TNFa, primary screen, imaging, HUVEC, immunofluorescence, MLSMR starter and 10KST1 sets (AID 487;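 active means visually confirmed hit in the image check and inhibition above 20%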;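 on inhibition: signal is fraction of cell area covered by stained E-selectin grains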;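 on nuclei count: 100% = median nuclei count of all wells on the same plate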). The following applies: HUVEC TNFalpha-induced E-selectin immunofluorescence imaging, at 2 µM; inhibition: stronger effect = higher value; nuclei count: measured here: cell number, toxicity.
Test [4] concerns the target Voltage-gated potassium channel subunit beta-2 (Rattus norvegicus) (UniProt P62483). The experiment in a line: KvBeta enzyme negative modulators, primary screen, biochemical, NADPH fluorescence (AID 622).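 Further: slope of raw intensity against log time taken from 70 to 1610 s.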 As to conditions: recombinant KvBeta, 4-cyanobenzaldehyde reduction, at 10 µM, stronger effect = higher value.
The target is the same in test [5]. The experiment in a line: KvBeta positive modulators, primary screen, biochemical, NADPH fluorescence (AID 623;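 active means NADPH fluorescence slope more negative than the mean of all samples by about 3 SD, 99.7% confidence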;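 further: fluorescence intensity change per second fitted from 20 to 320 s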). The following applies: Recombinant KvBeta, NADPH fluorescence decrease slope, 10 min; at 10 µM; stronger effect = lower value.
Test [6] concerns the target Muscarinic acetylcholine receptor M4 (Homo sapiens) (UniProt P08173). The experiment in a line: compounds altering M4/GIRK thallium flux, either direction, primary screen, M4 allosteric agonist project, cell-based, HEK293 M4/GIRK, BTC-AM (AID 625;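 active means fluorescence slope after compound addition differing from the mean of all tested samples at 99.7% confidence, mostly higher but some lower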;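 further: thallium influx through GIRK channels coupled to M4 in HEK293 cells with BTC-AM dye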). The following applies: at 10 µM, actives lie on both sides. Put shortly:
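assay system = HEK293 cells with M4 receptor and GIRK channels | medium = pH 7.3 thallium assay buffer | doses = 10 µM final, single point | timing = cells overnight at 37 °C, BTC-AM loading 1 h, reads 2 min total | signal = BTC-AM fluorescence, 1 Hz kinetic reads | read-out = post-addition slope, 15–24 s, of baseline-normalized fluorescence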

The nature of test [7]: inhibitors of Sendai virus-induced IRF3 signaling, primary screen, TLR/RLR signaling modifier project, cell-based, Sendai virus stimulus, luciferase, 10K MLSCN set (AID 602276;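 active means inhibition at or above 50% at 10 µM; inactive means inhibition below 50%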;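 further: firefly luciferase from ISG56 promoter only with Renilla not read in this screen; 0% = Sendai virus plus DMSO and 100% = medium plus DMSO without virus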). As to conditions: HEK293 RL24 IRF3 luciferase reporter, at 10 µM, stronger effect = higher value. A general note: Reporter assays use an easily measured gene product as a stand-in for the process of interest.
Test [8] in a line: inhibitors of poly I:C-induced TLR3 signaling, primary screen, cell-based, poly I:C stimulus, luciferase, 10K MLSCN set (AID 602277;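 active means inhibition of the reporter signal at or above 50%; inactive means inhibition below 50%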). The following applies: HEK293-TLR3 RL24 IRF3 luciferase reporter, at 10 µM, stronger effect = higher value.

Voltage-gated potassium channel subunit beta-2 (Rattus norvegicus), sequence (P62483 whole entry, looked up): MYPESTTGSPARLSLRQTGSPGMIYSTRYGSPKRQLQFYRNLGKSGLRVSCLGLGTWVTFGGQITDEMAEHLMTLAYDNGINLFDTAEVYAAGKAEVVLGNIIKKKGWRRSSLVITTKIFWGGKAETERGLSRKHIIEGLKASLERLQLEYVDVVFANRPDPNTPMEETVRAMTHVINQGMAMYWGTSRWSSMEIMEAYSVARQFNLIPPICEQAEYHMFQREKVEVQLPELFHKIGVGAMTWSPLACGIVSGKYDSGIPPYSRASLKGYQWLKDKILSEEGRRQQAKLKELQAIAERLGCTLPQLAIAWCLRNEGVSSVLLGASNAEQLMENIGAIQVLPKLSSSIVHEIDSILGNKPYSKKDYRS
Muscarinic acetylcholine receptor M4 (Homo sapiens), sequence (P08173 whole entry, looked up): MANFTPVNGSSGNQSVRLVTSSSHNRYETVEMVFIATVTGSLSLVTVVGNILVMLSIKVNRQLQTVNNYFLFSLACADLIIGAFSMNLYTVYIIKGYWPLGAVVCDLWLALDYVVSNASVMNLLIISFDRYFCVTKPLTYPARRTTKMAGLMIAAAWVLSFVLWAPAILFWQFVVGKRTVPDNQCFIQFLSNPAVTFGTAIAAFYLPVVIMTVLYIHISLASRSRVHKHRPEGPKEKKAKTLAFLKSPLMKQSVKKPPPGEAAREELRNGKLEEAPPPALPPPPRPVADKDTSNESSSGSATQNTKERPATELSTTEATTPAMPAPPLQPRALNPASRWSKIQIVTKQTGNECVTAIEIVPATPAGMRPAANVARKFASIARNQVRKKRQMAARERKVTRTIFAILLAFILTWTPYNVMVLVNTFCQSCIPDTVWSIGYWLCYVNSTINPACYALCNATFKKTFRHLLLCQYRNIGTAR

For orientation: inhibition means the change of the read-out against control, counted positive when it falls. Take `Cc1nc(CNS(=O)(=O)c2ccc3c(c2)OCCO3)cs1`: the cell count in test [1] came out at 309. The inhibition is 0.5% (inactive) in test [1], 12.1% (inactive) in test [3], -8.22% (inactive) in test [7] and -38.6% (inactive) in test [8]. Besides, in test [2], the inhibition of aggregation was 10.1% (inactive). The results for the nuclei count in test [2] and in test [3] were 106% and 110%, respectively. Besides, the values for the fluorescence slope in test [4] and in test [6] were -0.568 (inactive) and 0.00404 (inactive), respectively. Moreover, the NADPH fluorescence slope in test [5] is -2.7e-05 (inactive).

As for `Nc1nnc(SCC(=O)N2CCc3ccccc32)n1-c1ccccc1`, the cell count in test [1] is 449. Also, the inhibition in test [1] is -3.6% (inactive); in test [3] it was -79.9% (inactive); in test [7] it was 17.7% (inactive); in test [8], 27.2% (inactive). The inhibition of aggregation in test [2] was -2% (inactive). Also, the results for the nuclei count in test [2] and in test [3] were 94.9% and 111%, respectively. For the same molecule, the fluorescence slope is -0.542 (inactive) in test [4] and 0.00439 (inactive) in test [6]. Moreover, the NADPH fluorescence slope in test [5] was -4.3e-05 (inactive).

`CSC1CCCCC1(O)CSc1nc2c(cc1C#N)CCCC2` (centres undefined): the cell count in test [1] worked out at 306. Also, the inhibition is -7.4% (inactive) in test [1], -111% (inactive) in test [3], 21.3% (inactive) in test [7] and 13.8% (inactive) in test [8]. In test [2], the inhibition of aggregation was 9% (inactive). The nuclei count in test [2] was determined as 87%; in test [3], 78.9%. Further, the fluorescence slope in test [4] was -0.411 (inactive); in test [6] it was 0.00633 (inactive). Also, in test [5], the NADPH fluorescence slope was 1e-05 (inactive).

Turning to `CC1CCCC(C(=O)OCc2ccccc2)N1` (centres undefined), the cell count in test [1] is 551. Also, the inhibition is -10.9% (inactive) in test [1], -120% (inactive) in test [3], 13.2% (inactive) in test [7] and 20.1% (inactive) in test [8]. For the same molecule, in test [2], the inhibition of aggregation was -31.2% (inactive). Also, the figures for the nuclei count in test [2] and in test [3] were 113% and 122%, respectively. For the same molecule, the figures for the fluorescence slope in test [4] and in test [6] were -0.389 (inactive) and 0.00626 (inactive), respectively. Also, in test [5], the NADPH fluorescence slope is 3.2e-05 (inactive).

For `CCc1nc(C)c(-c2ccccc2)c(=O)[nH]1`, in test [1], the cell count worked out at 211. For the same molecule, the inhibition in test [1] was 0.8% (inactive); in test [3], -99.3% (inactive); in test [7], -0.853% (inactive); in test [8] it was 3.2% (inactive). In addition, in test [2], the inhibition of aggregation is 5.5% (inactive). Moreover, the results for the nuclei count in test [2] and in test [3] were 97.2% and 102%, respectively. Also, the fluorescence slope in test [4] is -0.567 (inactive); in test [6], 0.00452 (inactive). Further, the NADPH fluorescence slope in test [5] was -7.1e-06 (inactive).

As to `COCC(=O)N(Cc1nc2ccccc2c(=O)[nH]1)Cc1cccs1`, in test [1], the cell count was found to be 608. Moreover, the inhibition in test [1] is -5.4% (inactive); in test [3] it was -64.2% (inactive); in test [7] it was 20.3% (inactive); in test [8], 22.3% (inactive). Moreover, in test [2], the inhibition of aggregation was -6.1% (inactive). Further, the nuclei count came to 105% in test [2] and 114% in test [3]. The figures for the fluorescence slope in test [4] and in test [6] were -0.557 (inactive) and 0.00566 (inactive), respectively. Further, the NADPH fluorescence slope in test [5] is -3e-05 (inactive).

For `Cc1cc(C)c2nc(N)sc2c1`, the cell count in test [1] came to 615. For the same molecule, the inhibition in test [1] is 6.3% (inactive); in test [3], 16% (inactive); in test [7], -28.1% (inactive); in test [8], -46.7% (inactive). Moreover, the inhibition of aggregation in test [2] is 31.1% (inactive). The nuclei count in test [2] was determined as 67.2%; in test [3], 107%. Moreover, the fluorescence slope in test [4] is -0.281 (inactive); in test [6], 0.00618 (inactive). Besides, in test [5], the NADPH fluorescence slope is -1.5e-05 (inactive).

In the case of `COc1cc2nc(C3CCC3)n(NC(=O)C3CCCC(OC)C3)c(=O)c2cc1OC` (centres undefined), the cell count in test [1] amounted to 609. The inhibition in test [1] is -8.8% (inactive); in test [3] it was -30.3% (inactive); in test [7], 15.8% (inactive); in test [8], 9.02% (inactive). Also, in test [2], the inhibition of aggregation is -18% (inactive). Besides, the values for the nuclei count in test [2] and in test [3] were 106% and 107%, respectively. The fluorescence slope in test [4] was -0.266 (inactive); in test [6], 0.00583 (inactive). Further, the NADPH fluorescence slope in test [5] is -1.2e-05 (inactive).

With `c1ccc(-c2csc(N3CCCCCC3)n2)cc1`, the cell count in test [1] is 403. The inhibition in test [1] was 7.3% (inactive); in test [3], -77.2% (inactive); in test [7] it was -82.9% (inactive); in test [8], -160% (inactive). For the same molecule, the inhibition of aggregation in test [2] is -6.8% (inactive). Moreover, the nuclei count is 112% in test [2] and 110% in test [3]. For the same molecule, the fluorescence slope in test [4] is -0.551 (inactive); in test [6] it was 0.0048 (inactive). The NADPH fluorescence slope in test [5] was 9.4e-06 (inactive).

As for `COC(=O)c1onc(C(=O)c2ccccc2)c1C(=O)OC`, in test [1], the cell count came out at 405. Besides, the inhibition in test [1] is 2.7% (inactive); in test [3] it was -67.9% (inactive); in test [7], 16.3% (inactive); in test [8] it was 12.9% (inactive). Moreover, the inhibition of aggregation in test [2] was -4.5% (inactive). For the same molecule, the nuclei count in test [2] is 103%; in test [3], 114%. The fluorescence slope in test [4] is -0.568 (inactive); in test [6], 0.00647 (inactive). In addition, the NADPH fluorescence slope in test [5] is -4.3e-05 (inactive).

On to `O=C(COc1ccccc1Cl)OCC(=O)N1CCN(S(=O)(=O)c2ccccc2)CC1`, for which the cell count in test [1] was found to be 270. For the same molecule, the inhibition was 2.6% (inactive) in test [1], -107% (inactive) in test [3], 16.4% (inactive) in test [7] and 21% (inactive) in test [8]. For the same molecule, the inhibition of aggregation in test [2] was -0.5% (inactive). In addition, the nuclei count came to 107% in test [2] and 119% in test [3]. For the same molecule, the fluorescence slope in test [4] is -0.438 (inactive); in test [6], 0.00565 (inactive). Further, the NADPH fluorescence slope in test [5] is 7.9e-05 (inactive).

As for `COc1ccccc1C1c2c(oc3ccc(Cl)cc3c2=O)C(=O)N1c1cc(C)on1` (centres undefined), the cell count in test [1] was 345. For the same molecule, the inhibition is -5% (inactive) in test [1], -13.8% (inactive) in test [3], 24.8% (inactive) in test [7] and 16.8% (inactive) in test [8]. For the same molecule, the inhibition of aggregation in test [2] is 2.2% (inactive). Also, the nuclei count in test [2] was determined as 103%; in test [3], 112%. For the same molecule, the fluorescence slope in test [4] is -0.555 (inactive); in test [6] it was 0.0044 (inactive). In test [5], the NADPH fluorescence slope is 2.1e-05 (inactive).

For the molecule `COc1ccc(OC(C)C(=O)N2CC(C)OC(C)C2)cc1` (centres undefined), the cell count in test [1] stood at 436. In addition, the inhibition in test [1] is 12.2% (inactive); in test [3], -7.5% (inactive); in test [7], 14.1% (inactive); in test [8], 30.8% (inactive). Besides, the inhibition of aggregation in test [2] is -4.6% (inactive). In addition, the nuclei count amounted to 97.2% in test [2] and 120% in test [3]. The fluorescence slope in test [4] is -0.566 (inactive); in test [6], 0.00556 (inactive). For the same molecule, the NADPH fluorescence slope in test [5] is 1.5e-06 (inactive).

`COc1cccc(CNC(=O)CCn2c(=O)oc3ccccc32)c1`: the cell count in test [1] came to 277. The inhibition in test [1] is -11.3% (inactive); in test [3], -28.3% (inactive); in test [7] it was 14.4% (inactive); in test [8] it was 20.5% (inactive). Also, the inhibition of aggregation in test [2] was 21.1% (inactive). The nuclei count is 8.9% in test [2] and 104% in test [3]. In addition, the values for the fluorescence slope in test [4] and in test [6] were -0.551 (inactive) and 0.0058 (inactive), respectively. Further, in test [5], the NADPH fluorescence slope is 5e-05 (inactive).
